Reference: ChEMBL document CHEMBL1131450, “Synthesis and antitumor evaluation of 2,5-disubstituted-indazolo[4, 3-gh]isoquinolin-6(2H)-ones (9-aza-anthrapyrazoles)” (J Med Chem, 1998)
Converted amounts (≈) assume the structure as drawn.

Tests used:
LoVo [1] = experiment: In vitro cytotoxicity on human colon adenocarcinoma (LoVo ) tumor cell line.; type: functional, cell-based
MX1 [2] = experiment: In vivo antitumor activity was measured on MX-1 human mammary carcinoma cells. TWI%=tumor weight inhibition. Optimal dose 13 mg/kg/day.; type: functional
P388 [3] = experiment: In vivo antitumor activity was measured on systemic P388 murine leukemia cells. Optimal dose 7.5 mg/kg/day.; type: functional, Mus musculus
Summary of the method: (§1)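 CD2F1 male mice given 10⁶ P388 leukemia cells iv (day 0); drug given iv on days 1, 4 and 7. Survival expressed as T/C% = median survival time of treated / median survival of controls × 100, reported at optimal dose (mg/kg/day) or maximum tested dose.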

LoVo [4] = experiment: Resistance index measured as the ratio of IC50 of LoVo/Dx cell line to that of LoVo cell line.; type: functional, Homo sapiens
LoVo/Dx (Homo sapiens) = experiment: cells
MX1 [5] = experiment: In vivo antitumor activity was measured on MX-1 human mammary carcinoma cells. TWI%=tumor weight inhibition. Optimal dose 27 mg/kg/day.; type: functional
P388 [6] = experiment: In vivo antitumor activity was measured on systemic P388 murine leukemia cells. Optimal dose 24 mg/kg/day.; type: functional, Mus musculus; summary of the method: as §1
P388 [7] = experiment: In vivo antitumor activity was measured on systemic P388 murine leukemia cells. Optimal dose 1.5 mg/kg/day.; type: functional, Mus musculus; summary of the method: as §1
MX1 [8] = experiment: In vivo antitumor activity was measured on MX-1 human mammary carcinoma cells. TWI%=tumor weight inhibition. Optimal dose 24 mg/kg/day.; type: functional
P388 [9] = type: functional, Mus musculus
MX1 [10] = experiment: Antitumor activity was measured on MX-1 human mammary carcinoma cells. TWI%=tumor weight inhibition. Optimal dose at 40 mg/kg/day; type: functional
P388 [11] = experiment: In vivo antitumor activity was measured on systemic P388 murine leukemia cells. Optimal dose at 40 mg/kg/day; type: functional, Mus musculus; summary of the method: as §1
MX1 [12] = experiment: In vivo antitumor activity was measured on MX-1 human mammary carcinoma cells. TWI%=tumor weight inhibition. Optimal dose 120 mg/kg/day.; type: functional
P388 [13] = experiment: In vivo antitumor activity was measured on systemic P388 murine leukemia cells. Maximum tested dose 40 mg/kg/day.; type: functional, Mus musculus; summary of the method: as §1
P388 [14] = experiment: In vivo antitumor activity was measured on systemic P388 murine leukemia cells. Optimal dose 6 mg/kg/day.; type: functional, Mus musculus; summary of the method: as §1
MX1 [15] = experiment: In vivo antitumor activity was measured on MX-1 human mammary carcinoma cells. TWI%=tumor weight inhibition. Optimal dose 9 mg/kg/day.; type: functional
P388 [16] = experiment: In vivo antitumor activity was measured on systemic P388 murine leukemia cells. Maximum tested dose 3 mg/kg/day.; type: functional, Mus musculus; summary of the method: as §1
MX1 [17] = experiment: Antitumor activity was measured on MX-1 human mammary carcinoma cells. TWI%=tumor weight inhibition. Optimal dose at 7.5 mg/kg/day; type: functional
P388 [18] = experiment: In vivo antitumor activity was measured on systemic P388 murine leukemia cells. Optimal dose at 7.5 mg/kg/day; type: functional, Mus musculus; summary of the method: as §1
MX1 [19] = experiment: In vivo antitumor activity was measured on MX-1 human mammary carcinoma cells. TWI%=tumor weight inhibition. Optimal dose 6 mg/kg/day.; type: functional
P388 [20] = experiment: In vivo antitumor activity was measured on systemic P388 murine leukemia cells. Optimal dose 3 mg/kg/day.; type: functional, Mus musculus; summary of the method: as §1
MX1 [21] = experiment: In vivo antitumor activity was measured on MX-1 human mammary carcinoma cells. TWI%=tumor weight inhibition. Optimal dose 60 mg/kg/day.; type: functional
P388 [22] = experiment: In vivo antitumor activity was measured on systemic P388 murine leukemia cells. Maximum tested dose 20 mg/kg/day.; type: functional, Mus musculus; summary of the method: as §1
MX1 [23] = experiment: In vivo antitumor activity was measured on MX-1 human mammary carcinoma cells. TWI%=tumor weight inhibition. Optimal dose 8 mg/kg/day.; type: functional
P388 [24] = experiment: In vivo antitumor activity was measured on systemic P388 murine leukemia cells. Toxic deaths observed at dose 18 mg/kg/day.; type: functional, Mus musculus
MX1 [25] = experiment: In vivo antitumor activity was measured on MX-1 human mammary carcinoma cells. TWI%=tumor weight inhibition. Optimal dose 1.3 mg/kg/day.; type: functional
P388 [26] = experiment: In vivo antitumor activity was measured on systemic P388 murine leukemia cells. Optimal dose 13 mg/kg/day.; type: functional, Mus musculus; summary of the method: as §1
P388 [27] = experiment: In vivo antitumor activity was measured on systemic P388 murine leukemia cells. Maximum tested dose 60 (mg/kg/day); type: functional, Mus musculus; summary of the method: as §1

SMILES | IC50 (LoVo [1]) [µg/mL] | RI (LoVo [4]) | IC50 (LoVo/Dx (Homo sapiens)) [µg/mL] | also measured
NCCNc1ccc2c3c(nn2CCN)-c2cnccc2C(=O)c13 | 0.86 (≈ 2.67 µM) | 18 | 15.4 (≈ 47.8 µM) | TWI (MX1 [2]): 70%; T/C (P388 [3]): 194%
NCCn1nc2c3c(c(NCCNCCO)ccc31)C(=O)c1ccncc1-2 | 1.63 (≈ 4.45 µM) | >61 | > 100 | TWI (MX1 [5]): 62%; T/C (P388 [6]): 194%
CNCCNc1ccc2c3c(nn2CCNC)-c2cnccc2C(=O)c13 | 0.04 (≈ 0.114 µM) | 78 | 3.14 (≈ 8.96 µM) | T/C (P388 [7]): 167%
CN(C)CCCn1nc2c3c(c(NCCN(C)C)ccc31)C(=O)c1ccncc1-2 | 0.24 (≈ 0.611 µM) | 8.3 | 2 (≈ 5.1 µM) | TWI (MX1 [8]): 55%; T/C (P388 [9]): 270%
O=C1c2ccncc2-c2nn(CCNCCO)c3ccc(NCCNCCO)c1c23 | 4.5 (≈ 11 µM) | >22 | > 100 | TWI (MX1 [10]): 89%; T/C (P388 [11]): 165%
CN(C)CCn1nc2c3c(c(NCCn4ccnc4)ccc31)C(=O)c1ccncc1-2 | 1.1 (≈ 2.74 µM) | >91 | > 100 | TWI (MX1 [12]): 70%; T/C (P388 [13]): 150%
CN(C)CCn1nc2c3c(c(NCCNCCO)ccc31)C(=O)c1ccncc1-2 | 0.2 (≈ 0.507 µM) | 206 | 41.2 (≈ 104 µM) | T/C (P388 [14]): 194%; TWI (MX1 [15]): 99%
CN(C)CCn1nc2c3c(c(NCCN4CCCCC4)ccc31)C(=O)c1ccncc1-2 | 0.35 (≈ 0.836 µM) | 1.1 | 0.39 (≈ 0.932 µM) | TWI (MX1 [8]): 6%; T/C (P388 [16]): 113%
COc1cccc2c1C(=O)c1c(O)c3c(c(O)c1C2=O)C[C@@](O)(C(=O)CO)C[C@@H]3O[C@H]1C[C@H](N)[C@H](O)[C@H](C)O1 [DOXORUBICIN] | 0.58 (≈ 1.07 µM) | 91.3 | 53 (≈ 97.5 µM) | TWI (MX1 [17]): 64%; T/C (P388 [18]): 200%
CN(C)CCn1nc2c3c(c(NCCN4CCOCC4)ccc31)C(=O)c1ccncc1-2 | 1.35 (≈ 3.21 µM) | 2.7 | 3.63 (≈ 8.63 µM) | TWI (MX1 [5]): 48%; T/C (P388 [6]): 256%
CNCCNc1ccc2c3c(nn2CCN)-c2cnccc2C(=O)c13 | 0.21 (≈ 0.624 µM) | 49 | 10.2 (≈ 30.3 µM) | TWI (MX1 [19]): 70%; T/C (P388 [20]): 153%
CN(C)CCn1nc2c3c(c(NCCNS(C)(=O)=O)ccc31)C(=O)c1ccncc1-2 | 4.1 (≈ 9.57 µM) | >24 | > 100 | TWI (MX1 [21]): 90%; T/C (P388 [22]): 111%
CN(C)CCNCCNc1ccc2c3c(nn2CCN(C)C)-c2cnccc2C(=O)c13 | 3.2 (≈ 7.59 µM) | >31 | > 100 | TWI (MX1 [21]): 25%; T/C (P388 [13]): 133%
CN(C)CCn1nc2c3c(c(NCCCN)ccc31)C(=O)c1ccncc1-2 | 1.65 (≈ 4.53 µM) | 7.6 | 12.5 (≈ 34.3 µM) | TWI (MX1 [23]): 73%; T/C (P388 [24]): 125%
CNCCNc1ccc2c3c(nn2CCN(C)C)-c2cnccc2C(=O)c13 | 0.03 (≈ 0.0823 µM) | 126 | 3.78 (≈ 10.4 µM) | TWI (MX1 [25]): 68%; T/C (P388 [26]): 262%
NCCNc1ccc2c3c(nn2CCO)-c2cnccc2C(=O)c13 | 28.6 (≈ 88.4 µM) | >3.5 | > 100 | T/C (P388 [27]): 106%
